Data taken from ChEMBL document CHEMBL1133614, “Novel radiotracers for imaging the serotonin transporter by positron emission tomography: synthesis, radiosynthesis, and in vitro and ex vivo evaluation of (11)C-labeled 2-(phenylthio)araalkylamines” (J Med Chem, 2000).

Columns and labels:
[1] = Half-life of washout rate of radioactivity from the cerebellum.; assay type: ADME, tissue-based
Summary of the method: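 Rats received the 11C tracer by tail vein (3-30 MBq, 350-450 ng, buffered saline), 3 per time point. Cerebellar radioactivity (%ID/g) was followed over time after injection, and the half-life of its washout was derived from that time course.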

Rattus norvegicus [2] = organism: Rattus norvegicus; test: Biodistribution of radioactivity in rat hippocampus upon Tail-Vein injection of [11C]-labeled compound after 5 min; assay type: ADME, organism-based; conditions: in vivo, iv
Rattus norvegicus [3] = organism: Rattus norvegicus; test: Biodistribution of radioactivity in rat hypothalamus upon Tail-Vein injection of [11C]-labeled compound after 5 min; assay type: ADME, organism-based; conditions: in vivo, iv
[4] = target: Sodium-dependent serotonin transporter (Homo sapiens, UniProt P31645); test: In vitro binding affinity on cloned Serotonin transporter
Summary of the method: (§1)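 Competition binding in triplicate on membranes from cloned human transporters. Radioligands: SERT [3H]paroxetine 0.2 nM with 10.3 µg protein, NET [3H]nisoxetine 1.0 nM with 16.9 µg, DAT [3H]WIN 35,428 1.0 nM with 6.2 µg. Buffer 50 mM Tris-Cl pH 7.4 with 150 mM NaCl/5 mM KCl (SERT, NET) or 100 mM NaCl (DAT). Incubated 40 min at 37 °C, then filtered on PEI-soaked GF/B filters. Nonspecific binding set with duloxetine 1 µM (SERT), desipramine 10 µM (NET) or nomifensine 10 µM (DAT). IC50 from nonlinear fit; Ki by Cheng-Prusoff.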

Rattus norvegicus [5] = organism: Rattus norvegicus; test: Biodistribution of radioactivity in rat cerebellum upon Tail-Vein injection of [11C]-labeled compound after 45 min; assay type: ADME, organism-based; conditions: in vivo, iv, 0.75 h
Rattus norvegicus [6] = organism: Rattus norvegicus; test: Biodistribution of radioactivity in rat hippocampus upon Tail-Vein injection of [11C]-labeled compound after 15 min; assay type: ADME, organism-based; conditions: in vivo, iv, 0.25 h
Rattus norvegicus [7] = organism: Rattus norvegicus; test: Biodistribution of radioactivity in rat hippocampus upon Tail-Vein injection of [11C]-labeled compound after 30 min; assay type: ADME, organism-based; conditions: in vivo, iv, 0.5 h
Rattus norvegicus [8] = organism: Rattus norvegicus; test: Biodistribution of radioactivity in rat striatum upon Tail-Vein injection of [11C]-labeled compound after 15 min; assay type: ADME, organism-based; conditions: in vivo, iv, 0.25 h
Rattus norvegicus [9] = organism: Rattus norvegicus; test: Biodistribution of radioactivity in rat blood upon Tail-Vein injection of [11C]-labeled compound after 30 min; assay type: ADME, organism-based; conditions: in vivo, iv, 0.5 h
Rattus norvegicus [10] = organism: Rattus norvegicus; test: Biodistribution of radioactivity in rat striatum upon Tail-Vein injection of [11C]-labeled compound after 60 min; assay type: ADME, organism-based; conditions: in vivo, iv, 1 h
Rattus norvegicus [11] = organism: Rattus norvegicus; test: Biodistribution of radioactivity in rat thalamus upon Tail-Vein injection of [11C]-labeled compound after 30 min; assay type: ADME, organism-based; conditions: in vivo, iv, 0.5 h
Rattus norvegicus [12] = organism: Rattus norvegicus; test: Biodistribution of radioactivity in rat cerebellum upon Tail-Vein injection of [11C]-labeled compound after 60 min; assay type: ADME, organism-based; conditions: in vivo, iv, 1 h
Rattus norvegicus [13] = organism: Rattus norvegicus; test: Biodistribution of radioactivity in rat cortex upon Tail-Vein injection of [11C]-labeled compound after 45 min; assay type: ADME, organism-based; conditions: in vivo, iv, 0.75 h
Rattus norvegicus [14] = organism: Rattus norvegicus; test: Biodistribution of radioactivity in rat hippocampus upon Tail-Vein injection of [11C]-labeled compound after 60 min; assay type: ADME, organism-based; conditions: in vivo, iv, 1 h
Rattus norvegicus [15] = organism: Rattus norvegicus; test: Biodistribution of radioactivity in rat blood upon Tail-Vein injection of [11C]-labeled compound after 60 min; assay type: ADME, organism-based; conditions: in vivo, iv, 1 h
Rattus norvegicus [16] = organism: Rattus norvegicus; test: Biodistribution of radioactivity in rat thalamus upon Tail-Vein injection of [11C]-labeled compound after 45 min; assay type: ADME, organism-based; conditions: in vivo, iv, 0.75 h
Rattus norvegicus [17] = organism: Rattus norvegicus; test: Biodistribution of radioactivity in rat hypothalamus upon Tail-Vein injection of [11C]-labeled compound after 60 min; assay type: ADME, organism-based; conditions: in vivo, iv, 1 h
Rattus norvegicus [18] = organism: Rattus norvegicus; test: Biodistribution of radioactivity in rat striatum upon Tail-Vein injection of [11C]-labeled compound after 5 min; assay type: ADME, organism-based; conditions: in vivo, iv
Rattus norvegicus [19] = organism: Rattus norvegicus; test: Biodistribution of radioactivity in rat cerebellum upon Tail-Vein injection of [11C]-labeled compound after 30 min; assay type: ADME, organism-based; conditions: in vivo, iv, 0.5 h
[20] = target: Sodium-dependent dopamine transporter (Homo sapiens, UniProt Q01959); test: In vitro binding affinity on cloned Dopamine transporter; summary of the method: as §1
Rattus norvegicus [21] = organism: Rattus norvegicus; test: Biodistribution of radioactivity in rat blood upon Tail-Vein injection of [11C]-labeled compound after 45 min; assay type: ADME, organism-based; conditions: in vivo, iv, 0.75 h
Rattus norvegicus [22] = organism: Rattus norvegicus; test: Biodistribution of radioactivity in rat cortex upon Tail-Vein injection of [11C]-labeled compound after 15 min; assay type: ADME, organism-based; conditions: in vivo, iv, 0.25 h
Rattus norvegicus [23] = organism: Rattus norvegicus; test: Biodistribution of radioactivity in rat cortex upon Tail-Vein injection of [11C]-labeled compound after 60 min; assay type: ADME, organism-based; conditions: in vivo, iv, 1 h
Rattus norvegicus [24] = organism: Rattus norvegicus; test: Biodistribution of radioactivity in rat blood upon Tail-Vein injection of [11C]-labeled compound after 15 min; assay type: ADME, organism-based; conditions: in vivo, iv, 0.25 h
Rattus norvegicus [25] = organism: Rattus norvegicus; test: Biodistribution of radioactivity in rat hypothalamus upon Tail-Vein injection of [11C]-labeled compound after 30 min; assay type: ADME, organism-based; conditions: in vivo, iv, 0.5 h
Rattus norvegicus [26] = organism: Rattus norvegicus; test: Biodistribution of radioactivity in rat cortex upon Tail-Vein injection of [11C]-labeled compound after 5 min; assay type: ADME, organism-based; conditions: in vivo, iv
Rattus norvegicus [27] = organism: Rattus norvegicus; test: Biodistribution of radioactivity in rat hypothalamus upon Tail-Vein injection of [11C]-labeled compound after 45 min; assay type: ADME, organism-based; conditions: in vivo, iv, 0.75 h
Rattus norvegicus [28] = organism: Rattus norvegicus; test: Biodistribution of radioactivity in rat cerebellum upon Tail-Vein injection of [11C]-labeled compound after 5 min; assay type: ADME, organism-based; conditions: in vivo, iv
Rattus norvegicus [29] = organism: Rattus norvegicus; test: Biodistribution of radioactivity in rat striatum upon Tail-Vein injection of [11C]-labeled compound after 45 min; assay type: ADME, organism-based; conditions: in vivo, iv, 0.75 h
Rattus norvegicus [30] = organism: Rattus norvegicus; test: Biodistribution of radioactivity in rat thalamus upon Tail-Vein injection of [11C]-labeled compound after 15 min; assay type: ADME, organism-based; conditions: in vivo, iv, 0.25 h
Rattus norvegicus [31] = organism: Rattus norvegicus; test: Biodistribution of radioactivity in rat blood upon Tail-Vein injection of [11C]-labeled compound after 5 min; assay type: ADME, organism-based; conditions: in vivo, iv
Rattus norvegicus [32] = organism: Rattus norvegicus; test: Biodistribution of radioactivity in rat thalamus upon Tail-Vein injection of [11C]-labeled compound after 60 min; assay type: ADME, organism-based; conditions: in vivo, iv, 1 h
Rattus norvegicus [33] = organism: Rattus norvegicus; test: Biodistribution of radioactivity in rat cortex upon Tail-Vein injection of [11C]-labeled compound after 30 min; assay type: ADME, organism-based; conditions: in vivo, iv, 0.5 h
Rattus norvegicus [34] = organism: Rattus norvegicus; test: Biodistribution of radioactivity in rat hypothalamus upon Tail-Vein injection of [11C]-labeled compound after 15 min; assay type: ADME, organism-based; conditions: in vivo, iv, 0.25 h
Rattus norvegicus [35] = organism: Rattus norvegicus; test: Biodistribution of radioactivity in rat hippocampus upon Tail-Vein injection of [11C]-labeled compound after 45 min; assay type: ADME, organism-based; conditions: in vivo, iv, 0.75 h
Rattus norvegicus [36] = organism: Rattus norvegicus; test: Biodistribution of radioactivity in rat striatum upon Tail-Vein injection of [11C]-labeled compound after 30 min; assay type: ADME, organism-based; conditions: in vivo, iv, 0.5 h
Rattus norvegicus [37] = organism: Rattus norvegicus; test: Biodistribution of radioactivity in rat thalamus upon Tail-Vein injection of [11C]-labeled compound after 5 min; assay type: ADME, organism-based; conditions: in vivo, iv
[38] = Log P at pH 7.4; assay type: physicochemical; conditions: buffer
Summary of the method: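 Partition of the radiolabelled compound between 1-octanol and 0.02 M phosphate buffer at pH 7.4.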

Rattus norvegicus [39] = organism: Rattus norvegicus; test: Biodistribution of radioactivity in rat cerebellum upon Tail-Vein injection of [11C]-labeled compound after 15 min; assay type: ADME, organism-based; conditions: in vivo, iv, 0.25 h
[40] = target: Sodium-dependent noradrenaline transporter (Homo sapiens, UniProt P23975); test: In vitro binding affinity on cloned Norepinephrine transporter
Summary of the method: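 Competition binding in triplicate on membranes from cloned human transporters. Buffer 50 mM Tris-Cl pH 7.4 with 150 mM NaCl/5 mM KCl (SERT, NET) or 100 mM NaCl (DAT). Incubated 40 min at 37 °C, then filtered on PEI-soaked GF/B filters. Nonspecific binding set with duloxetine 1 µM (SERT), desipramine 10 µM (NET) or nomifensine 10 µM (DAT). IC50 from nonlinear fit; Ki by Cheng-Prusoff.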

Sodium-dependent serotonin transporter, sequence (P31645 whole entry): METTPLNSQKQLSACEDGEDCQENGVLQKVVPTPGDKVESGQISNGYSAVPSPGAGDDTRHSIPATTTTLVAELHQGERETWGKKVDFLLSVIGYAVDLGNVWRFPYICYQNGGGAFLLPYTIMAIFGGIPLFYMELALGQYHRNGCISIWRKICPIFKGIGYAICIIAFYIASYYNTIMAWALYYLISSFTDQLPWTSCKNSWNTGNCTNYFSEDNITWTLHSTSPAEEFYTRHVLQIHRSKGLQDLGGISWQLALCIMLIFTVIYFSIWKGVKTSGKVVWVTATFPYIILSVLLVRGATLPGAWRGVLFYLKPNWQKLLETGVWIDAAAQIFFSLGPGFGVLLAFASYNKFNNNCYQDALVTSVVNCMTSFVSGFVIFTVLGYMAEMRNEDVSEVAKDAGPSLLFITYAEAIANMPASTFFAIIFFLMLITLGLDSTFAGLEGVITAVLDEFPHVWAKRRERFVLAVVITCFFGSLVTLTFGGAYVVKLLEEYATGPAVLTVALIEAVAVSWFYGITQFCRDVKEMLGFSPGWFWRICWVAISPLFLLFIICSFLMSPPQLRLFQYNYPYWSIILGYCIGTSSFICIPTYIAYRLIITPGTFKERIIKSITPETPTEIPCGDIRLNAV
Sodium-dependent dopamine transporter, sequence (Q01959 whole entry): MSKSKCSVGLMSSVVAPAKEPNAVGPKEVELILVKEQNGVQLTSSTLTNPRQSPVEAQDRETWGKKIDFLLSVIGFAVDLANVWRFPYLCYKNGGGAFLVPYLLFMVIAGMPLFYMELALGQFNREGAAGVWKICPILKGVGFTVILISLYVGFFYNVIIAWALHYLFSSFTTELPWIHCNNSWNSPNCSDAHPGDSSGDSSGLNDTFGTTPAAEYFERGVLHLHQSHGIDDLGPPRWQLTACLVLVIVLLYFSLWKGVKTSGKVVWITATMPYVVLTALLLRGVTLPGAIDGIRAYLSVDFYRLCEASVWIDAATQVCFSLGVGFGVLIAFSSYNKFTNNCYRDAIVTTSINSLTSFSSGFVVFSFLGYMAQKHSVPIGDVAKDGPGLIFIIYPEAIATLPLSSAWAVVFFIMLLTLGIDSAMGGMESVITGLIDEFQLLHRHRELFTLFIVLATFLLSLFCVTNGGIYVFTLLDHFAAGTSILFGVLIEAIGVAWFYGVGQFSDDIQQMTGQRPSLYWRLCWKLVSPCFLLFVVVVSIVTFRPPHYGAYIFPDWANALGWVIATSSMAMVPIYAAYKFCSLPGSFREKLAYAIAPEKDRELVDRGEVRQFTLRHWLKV
Sodium-dependent noradrenaline transporter, sequence (P23975 whole entry): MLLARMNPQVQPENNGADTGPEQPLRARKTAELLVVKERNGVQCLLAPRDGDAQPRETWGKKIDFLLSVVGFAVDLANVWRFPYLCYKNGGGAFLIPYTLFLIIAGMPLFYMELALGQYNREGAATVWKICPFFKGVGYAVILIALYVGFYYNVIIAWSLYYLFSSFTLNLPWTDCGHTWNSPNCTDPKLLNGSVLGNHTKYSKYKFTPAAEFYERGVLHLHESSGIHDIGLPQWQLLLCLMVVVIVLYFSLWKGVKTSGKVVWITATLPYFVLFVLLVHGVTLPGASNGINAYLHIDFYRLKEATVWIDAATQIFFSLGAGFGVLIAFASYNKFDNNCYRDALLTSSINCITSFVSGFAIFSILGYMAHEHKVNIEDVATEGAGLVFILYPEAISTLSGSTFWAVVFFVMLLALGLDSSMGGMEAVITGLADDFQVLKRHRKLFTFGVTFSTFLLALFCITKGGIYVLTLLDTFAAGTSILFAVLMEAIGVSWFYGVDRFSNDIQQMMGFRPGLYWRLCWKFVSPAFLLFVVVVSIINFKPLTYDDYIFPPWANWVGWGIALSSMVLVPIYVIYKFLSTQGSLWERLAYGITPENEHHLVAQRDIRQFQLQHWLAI

Row | Compound | T1/2 [1] [min] | ID/g (Rattus norvegicus [2]) [%] | ID/g (Rattus norvegicus [3]) [%] | Ki [4] [µM] | ID/g (Rattus norvegicus [5]) [%] | ID/g (Rattus norvegicus [6]) [%] | ID/g (Rattus norvegicus [7]) [%] | ID/g (Rattus norvegicus [8]) [%] | ID/g (Rattus norvegicus [9]) [%] | ID/g (Rattus norvegicus [10]) [%] | ID/g (Rattus norvegicus [11]) [%] | ID/g (Rattus norvegicus [12]) [%] | ID/g (Rattus norvegicus [13]) [%] | ID/g (Rattus norvegicus [14]) [%] | ID/g (Rattus norvegicus [15]) [%] | ID/g (Rattus norvegicus [16]) [%] | ID/g (Rattus norvegicus [17]) [%] | ID/g (Rattus norvegicus [18]) [%] | ID/g (Rattus norvegicus [19]) [%] | Ki [20] [µM] | also measured
1 | CN(C)Cc1ccccc1Sc1ccc(C#N)cc1N [DASB] | 15.6 | 1.13 | 1.25 | 0.0011 | 0.13 | 1.06 | 0.72 | 1.24 | 0.22 | 0.35 | 0.8 | 0.07 | 0.48 | 0.35 | 0.06 | 0.64 | 0.62 | 1.24 | 0.27 | 1.42 | ID/g (Rattus norvegicus [21]): 0.1%; ID/g (Rattus norvegicus [22]): 1.29%; ID/g (Rattus norvegicus [23]): 0.32%; ID/g (Rattus norvegicus [24]): 0.31%; ID/g (Rattus norvegicus [25]): 1.02%; ID/g (Rattus norvegicus [26]): 1.46%; ID/g (Rattus norvegicus [27]): 0.8%; ID/g (Rattus norvegicus [28]): 0.76%; ID/g (Rattus norvegicus [29]): 0.55%; ID/g (Rattus norvegicus [30]): 1.21%; ID/g (Rattus norvegicus [31]): 0.58%; ID/g (Rattus norvegicus [32]): 0.49%; ID/g (Rattus norvegicus [33]): 0.74%; ID/g (Rattus norvegicus [34]): 1.39%; ID/g (Rattus norvegicus [35]): 0.49%; ID/g (Rattus norvegicus [36]): 0.77%; ID/g (Rattus norvegicus [37]): 1.15%; logD [38]: 2.707; ID/g (Rattus norvegicus [39]): 0.54%
2 | COc1ccc(Sc2ccccc2CN(C)C)c(N)c1 | 18.8 | 1.09 | 1.22 | 0.00189 | 0.2 | 0.98 | 0.74 | 1.07 | 0.13 | 0.38 | 0.83 | 0.1 | 0.54 | 0.38 | 0.07 | 0.71 | 0.63 | 1.19 | 0.27 | 2.65 | Ki [40]: 1.99 µM; ID/g (Rattus norvegicus [21]): 0.1%; ID/g (Rattus norvegicus [22]): 1.11%; ID/g (Rattus norvegicus [23]): 0.36%; ID/g (Rattus norvegicus [24]): 0.17%; ID/g (Rattus norvegicus [25]): 1.08%; ID/g (Rattus norvegicus [26]): 1.37%; ID/g (Rattus norvegicus [27]): 0.89%; ID/g (Rattus norvegicus [28]): 0.8%; ID/g (Rattus norvegicus [29]): 0.58%; ID/g (Rattus norvegicus [30]): 1.13%; ID/g (Rattus norvegicus [31]): 0.3%; ID/g (Rattus norvegicus [32]): 0.48%; ID/g (Rattus norvegicus [33]): 0.7%; ID/g (Rattus norvegicus [34]): 1.31%; ID/g (Rattus norvegicus [35]): 0.56%; ID/g (Rattus norvegicus [36]): 0.76%; ID/g (Rattus norvegicus [37]): 1.12%; logD ([38]; read-out: logD): 2.83; ID/g (Rattus norvegicus [39]): 0.52%
